Values after ≈ are worked out from the molar mass of the structure shown. Active and inactive are the calls of the source. No cut-off for these calls is given here.
Columns and labels:
[1] = Cytotoxicity against human LO2 cells assessed as cell viability at 512 ug/mL after 72 hrs by MTT assay; format: cell-based; conditions: l02, 72 h
Outline: (§1)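 PC12 and human hepatocyte LO2 cells were exposed to compound at 8–512 µg/mL in twofold steps. Viability was read by colorimetric MTT assay, with norfloxacin as positive control. Each value is the mean of three replicates.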

[2] = system: Pseudomonas aeruginosa; test: Antibacterial activity against Pseudomonas aeruginosa ATCC 9027 after 18 to 24 hrs; format: functional
[3] = system: Staphylococcus aureus; test: Antibacterial activity against methicillin-resistant Staphylococcus aureus N315 after 18 to 24 hrs; format: functional
[4] = Antibacterial activity against Eberthella typhosa ATCC 14028 after 18 to 24 hrs; format: functional
[5] = system: Bacillus spizizenii; test: Antibacterial activity against Bacillus subtilis ATCC 6633 after 18 to 24 hrs; format: functional
[6] = system: Bacillus; test: Antibacterial activity against Bacillus proteus ATCC 13315 after 18 to 24 hrs; format: functional
[7] = Cytotoxicity against rat PC12 cells assessed as reduction in cell viability at 128 ug/mL after 72 hrs by MTT assay; format: cell-based; conditions: pc-12, 72 h; outline: as §1
[8] = Inhibition of Escherichia coli DNA gyrase assessed as reduction in enzyme-mediated supercoiling of pBR322 DNA after 1.5 hrs by agarose gel electrophoresis method
[9] = system: Escherichia coli; test: Antibacterial activity against Escherichia coli ATCC 25922 after 18 to 24 hrs; format: functional
[10] = system: Calf thymus DNA; test: Binding affinity to calf thymus double stranded DNA assessed as hypochromic effect in absence of Mg2+ ion by […] spectroscopic analysis; format: nucleic-acid assay; conditions: Bos taurus
[11] = system: Micrococcus luteus; test: Antibacterial activity against Micrococcus luteus ATCC 4698 after 18 to 24 hrs; format: functional; conditions: NCTC 2665
[12] = Cytotoxicity against human LO2 cells assessed as reduction in cell viability at 256 ug/mL after 72 hrs by MTT assay; format: cell-based; conditions: l02, 72 h; outline: as §1
[13] = Cytotoxicity against rat PC12 cells assessed as reduction in cell viability at 256 ug/mL after 72 hrs by MTT assay; format: cell-based; conditions: pc-12, 72 h; outline: as §1
[14] = system: Staphylococcus aureus; test: Antibacterial activity against Staphylococcus aureus ATCC 25923 after 18 to 24 hrs; format: functional
[15] = Cytotoxicity against human LO2 cells assessed as reduction in cell viability at 128 ug/mL after 72 hrs by MTT assay; format: cell-based; conditions: l02, 72 h; outline: as §1
[16] = system: Bacillus; test: Potency index, ratio of norfloxacin MIC to compound MIC for Bacillus proteus ATCC 13315; format: functional
[17] = system: Eberthella typhosa; test: Potency index, ratio of norfloxacin MIC to compound MIC for Eberthella typhosa ATCC 14028; format: functional
[18] = system: Staphylococcus aureus; test: Binding affinity to methicillin-resistant Staphylococcus aureus double stranded genomic DNA assessed as decrease in fluorescence intensity at 2.23 x 10^-5M in presence of 20 x 10^-5 M Cu2+ ions by spectrofluorometric analysis
Outline: (§2)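 MRSA genomic DNA stock was quantified by absorbance at 260 nm, using ε260 = 6600 L mol⁻¹ cm⁻¹ (as molarity of phosphate). Purity was checked by the A260/A280 ratio.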

[19] = Cytotoxicity against rat PC12 cells assessed as cell viability at <512 ug/mL after 72 hrs by MTT assay relative to control; format: cell-based, PC-12; conditions: read-out: Activity; outline: as §1
[20] = system: Staphylococcus aureus; test: Binding affinity to methicillin-resistant Staphylococcus aureus double stranded genomic DNA assessed as decrease in fluorescence intensity at 2.23 x 10^-5 M in presence of 0.4 x 10^-6 M Cu2+ ions by spectrofluorometric analysis; outline: as §2
[21] = system: Staphylococcus aureus; test: Binding affinity to methicillin-resistant Staphylococcus aureus double stranded genomic DNA assessed as hypochromic effect by spectroscopic analysis; outline: as §2
[22] = Cytotoxicity against human LO2 cells assessed as cell viability at <512 ug/mL after 72 hrs by MTT assay relative to control; format: cell-based, L02; conditions: read-out: Activity; outline: as §1
[23] = molecular target: T1, Albumin (Homo sapiens, UniProt P02768); test: Binding affinity to human serum albumin at pH 7.4 at 310 K by Scatchard plot analysis; format: ADME; conditions: isolated protein
Outline: (§3)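 Scatchard treatment of the HSA fluorescence-quenching titration in pH 7.4 solution (excitation 295 nm) at each temperature. It gave the binding constant Kb and the number of binding sites n, with fit correlation R and SD.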

[24] = Cytotoxicity against rat PC12 cells assessed as cell viability at 512 ug/mL after 72 hrs by MTT assay; format: cell-based; conditions: pc-12, 72 h; outline: as §1
[25] = system: Staphylococcus aureus; test: Electrostatic binding to methicillin-resistant Staphylococcus aureus double stranded genomic DNA assessed as Stern-Volmer constant in presence of potassium iodide by steady state quenching analysis; outline: as §2
[26] = Binding affinity to 0 to 6.03 x 10^-5 M Cu2+ assessed as 1:1 compound/metal ion complex formation at 2.23 x 10^-5 M at pH 7.4 by spectrofluorimetric method
[27] = system: Staphylococcus aureus; test: Binding affinity to methicillin-resistant Staphylococcus aureus […] genomic DNA assessed as decrease in fluorescence intensity at 2 x 10^-5M at 294 K by spectrofluorometric analysis; outline: as §2
[28] = Binding affinity to 4.69 x 10^-5 M Cu2+ at 2.23 x 10^-5 M at pH 7.4 by spectrofluorimetric method
[29] = molecular target: T1, Albumin; test: Binding affinity to human serum albumin at pH 7.4 at 288 K by Scatchard plot analysis; format: ADME; conditions: isolated protein; outline: as §3
[30] = system: Staphylococcus aureus; test: Antibacterial activity against methicillin/quinolone-resistant Staphylococcus aureus ATCC 700699; format: functional
[31] = system: Staphylococcus aureus; test: Binding affinity to methicillin-resistant Staphylococcus aureus double stranded genomic DNA assessed as decrease in fluorescence intensity in absence of Cu2+ ions by spectrofluorometric analysis; outline: as §2
[32] = molecular target: T1, Albumin; test: Binding affinity to human serum albumin at pH 7.4 at 303 K by Scatchard plot analysis; format: ADME; conditions: isolated protein; outline: as §3

T1 sequence (P02768 whole entry): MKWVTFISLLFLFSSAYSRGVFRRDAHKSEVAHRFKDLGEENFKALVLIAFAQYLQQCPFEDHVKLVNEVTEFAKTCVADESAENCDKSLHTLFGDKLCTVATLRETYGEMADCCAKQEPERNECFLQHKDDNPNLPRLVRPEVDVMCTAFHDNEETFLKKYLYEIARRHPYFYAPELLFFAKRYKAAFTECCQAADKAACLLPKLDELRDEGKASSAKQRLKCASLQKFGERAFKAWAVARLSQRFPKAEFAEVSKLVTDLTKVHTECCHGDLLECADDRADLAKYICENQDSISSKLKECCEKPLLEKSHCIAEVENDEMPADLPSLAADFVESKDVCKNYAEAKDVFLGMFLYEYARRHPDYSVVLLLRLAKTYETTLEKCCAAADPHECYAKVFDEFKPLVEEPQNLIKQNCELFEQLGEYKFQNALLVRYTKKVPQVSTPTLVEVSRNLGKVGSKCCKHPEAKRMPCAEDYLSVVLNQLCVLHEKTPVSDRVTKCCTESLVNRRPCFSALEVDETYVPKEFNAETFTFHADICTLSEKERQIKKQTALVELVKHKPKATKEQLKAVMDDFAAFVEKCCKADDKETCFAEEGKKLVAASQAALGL

SMILES	Activity [1]	MIC [2]	MIC [3]	MIC [4]	MIC [5]	MIC [6]	Activity [7]	IC50 [8]	MIC [9]	MIC [11]	Activity [12]	Activity [13]	MIC [14]	Activity [15]	other results
CCn1cc(C(=O)O)c(=O)c2cc(F)c(N3CCNCC3)cc21 [NORFLOXACIN]	Toxic	1.7 µg/mL (≈ 5.32 µM)	10.7 µg/mL (≈ 33.5 µM)	5.3 µg/mL (≈ 16.6 µM)	1.3 µg/mL (≈ 4.07 µM)	13.3 µg/mL (≈ 41.6 µM)	Toxic	18.2 µM	4.3 µg/mL (≈ 13.5 µM)	2.7 µg/mL (≈ 8.46 µM)	Toxic	Toxic	0.8 µg/mL (≈ 2.51 µM)	Toxic	Activity [10]: 16%
CCn1cc(-c2csc(N)n2)c(=O)c2cc(F)c(F)cc21	–	78.6 µg/mL (≈ 256 µM)	213 µg/mL (≈ 694 µM)	1.2 µg/mL (≈ 3.9 µM)	26.7 µg/mL (≈ 86.9 µM)	0.6 µg/mL (≈ 1.95 µM)	–	–	256 µg/mL (≈ 833 µM)	5.3 µg/mL (≈ 17.2 µM)	–	–	0.8 µg/mL (≈ 2.6 µM)	–	Ratio [16]: 22; Ratio [17]: 4
CCn1cc(-c2csc(N)n2)c(=O)c2cc(N3CCCC3)c(Cl)cc21	Non-toxic	0.5 µg/mL (≈ 1.33 µM)	0.8 µg/mL (≈ 2.13 µM)	2 µg/mL (≈ 5.33 µM)	1.3 µg/mL (≈ 3.47 µM)	1 µg/mL (≈ 2.67 µM)	Non-toxic	11.5 µM	0.8 µg/mL (≈ 2.13 µM)	2.7 µg/mL (≈ 7.2 µM)	Non-toxic	Non-toxic	0.6 µg/mL (≈ 1.6 µM)	Non-toxic	Activity [18]: Active; viability at 72 h [19]: > 88%; Activity [20]: Active; Activity [21]: 11.4%; viability at 72 h [22]: > 88%; Kb [23]: 0.656 ×10⁵ L/mol; Activity [24]: Non-toxic; KSV [25]: 30.1 M⁻¹; Activity [26]: Active; Activity [27]: Active; Activity [28]: Active; Kb [29]: 0.726 ×10⁵ L/mol; MIC [30]: 16 µg/mL (≈ 42.7 µM); Activity [31]: inactive; Kb [32]: 0.701 ×10⁵ L/mol

From ChEMBL document CHEMBL3822423 (J Med Chem, 2016)
